{"source": "ChEMBL document CHEMBL1914352", "about": "“Design, synthesis, docking, and biological evaluation of novel diazide-containing isoxazole- and pyrazole-based histone deacetylase probes” (J Med Chem, 2011)", "key": {"[1]": {"molecular_target": "T1, Matrix metalloproteinase-14 (Homo sapiens, UniProt P50281)", "experiment": "Inhibition of MMP14"}, "[2]": {"tested_on": "HepG2", "experiment": "Induction of apoptosis in human HepG2 cells assessed as hyperacetylation of p53 after 24 hrs by Western blot analysis", "type": "functional, cell-based", "in_short": "(§1)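 HepG2 cells are seeded at 2.7×10^5 cells/well in D7 medium (DMEM, 7% FBS), refed after 24 h, and after 1 h at 37 °C treated with DMSO or 1, 5 or 10 µM inhibitor. Lysis is in ice-cold 1% CHAPSO buffer (50 mM Hepes pH 7.4), 45 min at 4 °C. Immunoblots are probed for cleaved caspase 3 Asp175, acetyl-Lys373 p53, total p53 and GAPDH, detected by chemiluminescence, with band densitometry.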"}, "[3]": {"tested_on": "HepG2", "experiment": "Induction of apoptosis in human HepG2 cells assessed as cleavage of caspase 3 at 1 to 10 uM after 24 hrs by Western blot analysis", "type": "functional, cell-based", "in_short": "as §1"}, "[4]": {"molecular_target": "T1, Matrix metalloproteinase-14", "experiment": "Inhibition of MMP14 assessed as activity remaining at […]"}, "[5]": {"molecular_target": "T2, Interstitial collagenase (Homo sapiens) (UniProt P03956)", "T2 sequence (whole entry)": "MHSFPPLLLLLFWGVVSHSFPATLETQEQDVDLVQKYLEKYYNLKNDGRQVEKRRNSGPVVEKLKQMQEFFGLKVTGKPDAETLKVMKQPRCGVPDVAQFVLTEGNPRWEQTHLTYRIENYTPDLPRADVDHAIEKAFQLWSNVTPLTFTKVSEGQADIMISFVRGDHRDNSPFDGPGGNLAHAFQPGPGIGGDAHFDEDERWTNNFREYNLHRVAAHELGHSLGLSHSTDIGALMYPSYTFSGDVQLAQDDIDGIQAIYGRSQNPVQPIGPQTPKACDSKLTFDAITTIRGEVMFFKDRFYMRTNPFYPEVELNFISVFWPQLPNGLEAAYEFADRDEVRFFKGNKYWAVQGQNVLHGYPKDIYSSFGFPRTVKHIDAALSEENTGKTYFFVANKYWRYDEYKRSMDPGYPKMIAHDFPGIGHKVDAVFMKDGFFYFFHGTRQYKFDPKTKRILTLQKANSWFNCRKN", "experiment": "Inhibition of MMP1 assessed as activity remaining at […]"}, "[6]": {"tested_on": "SH-SY5Y", "experiment": "Cytotoxicity against retinoic acid-differentiated human SH-SY5Y cells assessed as cell survival at 20 uM", "type": "cell-based", "in_short": "(§2)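 SH-SY5Y cells are differentiated for 7–8 days in 1% FBS medium with 10 µM retinoic acid, then seeded at 2×10^4 cells/well in 1% FBS medium with 5 µM RA. After 24 h they go into phenol-red-free 1% FBS/RA medium with DMSO or 0.5–50 µM inhibitor, without or with 100 µM LY294002, for 24 h. Readout: XTT viability as % survival vs vehicle, four replicates ± SD, one-way ANOVA with Dunnett.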"}, "[7]": {"tested_on": "SH-SY5Y", "experiment": "Neuroprotective activity against LY294002-induced stress in retinoic acid differentiated human SH-SY5Y cells assessed as cell survival at 1 uM", "type": "functional, cell-based", "in_short": "as §2"}, "[8]": {"tested_on": "SH-SY5Y", "experiment": "Neuroprotective activity against LY294002-induced stress in retinoic acid differentiated human SH-SY5Y cells assessed as cell survival at 0.5 uM", "type": "functional, cell-based", "in_short": "as §2"}}, "note": "Active and inactive are the calls of the source. The calls are words filed in the database; no cut-off is given here.", "data": [{"compound": "[N-]=[N+]=NCc1cc(N=[N+]=[N-])cc(C(=O)Nc2ccc(-c3cc(C(=O)NCCCCCCC(=O)NO)no3)cc2)c1", "values": [{"measurement": "IC50", "setting": "[1]", "result": 9.33, "unit": "µM"}, {"measurement": "Activity", "setting": "[2]", "result": "inactive"}, {"measurement": "Activity", "setting": "[3]", "result": "Active"}]}, {"compound": "[N-]=[N+]=NCc1cc(Cn2cc(NC(=O)CCCCCCC(=O)NO)cn2)cc(N=[N+]=[N-])c1", "values": [{"measurement": "Activity", "setting": "[4]", "result": "> 70", "unit": "%"}, {"measurement": "Activity", "setting": "[5]", "result": "> 70", "unit": "%"}, {"measurement": "Activity", "setting": "[6]", "result": "Toxic"}, {"measurement": "Activity", "setting": "[7]", "result": "Active"}, {"measurement": "Activity", "setting": "[8]", "result": "Active"}]}]}
